In ChEMBL document CHEMBL5143731, “N-Acylamino Saccharin as an Emerging Cysteine-Directed Covalent Warhead and Its Application in the Identification of Novel FBPase Inhibitors toward Glucose Reduction” (J Med Chem, 2022) one finds half-life, IC50 and Ratio IC50 data, which are given here for 23 molecules.

Each structure is given as a SMILES string.

What is called half-life is the time in which the quantity being followed falls by half. Low readings indicate fast loss, high ones slow loss. The term IC50 denotes the concentration that inhibits the measured activity by half. Higher therefore signals lower potency.

A short description of data set [1]: Half life of the compound in buffer. The data set is classed as physicochemical. The essentials: (§1)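 Electrophile (20 μmol) incubated at 37 °C either in pH 7.4 buffer, or in DMSO-d6/D2O (5:1), with or without glutathione. Decay followed by 1H NMR kinetics. First-order rate constant kpseudo-1st taken from ln[electrophile] versus time; t1/2 = 0.693/(60×k), in min.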

Data set [2] can be described thus: Half life of the compound in DMSO. Type of data set: physicochemical. Summed up:
as §1

Data set [3] can be described thus: Half life of the compound in GSH. The data set is classed as physicochemical. The conditions noted are these: GSH (glutathione). Summed up: as §1
The target in data set [4] is T1, Fructose-1,6-bisphosphatase 1 (Homo sapiens, UniProt P09467).
T1 sequence (P09467 whole entry): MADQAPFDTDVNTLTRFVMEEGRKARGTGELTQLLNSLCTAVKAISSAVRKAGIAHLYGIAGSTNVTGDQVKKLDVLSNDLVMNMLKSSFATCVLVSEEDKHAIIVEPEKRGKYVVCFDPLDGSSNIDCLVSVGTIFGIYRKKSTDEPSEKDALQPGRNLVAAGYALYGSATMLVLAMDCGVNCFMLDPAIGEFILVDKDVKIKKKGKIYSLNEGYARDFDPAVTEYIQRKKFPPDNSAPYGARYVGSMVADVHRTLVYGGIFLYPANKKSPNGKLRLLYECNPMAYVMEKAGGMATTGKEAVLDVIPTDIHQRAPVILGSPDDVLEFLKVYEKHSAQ
As to the kind of experiment: Inhibition of human FBPase expressed Escherichia coli BL21 in by malachite green dye based spectrophotometry. Summed up: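 His-tagged human liver FBPase expressed in E. coli BL21(DE3) and purified by Ni affinity. Phosphate released from FBP complexed with ammonium molybdate/malachite green and read at 620 nm against a KH2PO4 standard curve (2−60 μM). Initial rates at saturating substrate, fixed effector and varied inhibitor fitted to the Hill equation for IC50.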

The species named for data set [5] is Homo sapiens. Description: Selectivity ratio of IC50 for human FBPase to IC50 for recombinant ALDOA (unknown origin). Summed up:
(§2)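 Aldolase (ALDOA/B/C) IC50 by NADH-coupled assay: enzyme plus serial compound dilutions, 0.41 mM NADH and TPI in 0.1 M Tris pH 7.4/0.2 M K-acetate, 3 min at 37 °C. Started with FBP and […], A340 read every 30 s for 6 min. Ratios against the FBPase IC50 from malachite green phosphate assay (620 nm).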

The species named for data set [6] is Homo sapiens. As to the kind of experiment: Selectivity ratio of IC50 for human FBPase to IC50 for recombinant ALDOB (unknown origin). The essentials:
as §2

The species entered for data set [7] is Homo sapiens. As to the kind of experiment: Selectivity ratio of IC50 for human FBPase to IC50 for recombinant ALDOC (unknown origin). The essentials:
as §2

Data set [8] is filed under the species Homo sapiens. Description: Selectivity ratio of IC50 for human FBPase to IC50 for human GAPDH. The essentials: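 Recombinant human GAPDH (His-tag, E. coli; 0.1 mg/mL final) preincubated 30 min with compound in 10 mM sodium pyrophosphate pH 8.5 at 37 °C. Started with arsenate, 4 mM NAD+ and 12 mM G3P; A340 at 4 min. Ratio taken against FBPase IC50 from the malachite green phosphate-release assay.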

On to `COc1cccc(CNC(=O)N2C(=O)c3ccccc3S2(=O)=O)c1`, for which the half-life was over 6.94 days in data set [1], over 6.94 days in data set [2] and 31.4 min in data set [3]. The IC50 in data set [4] turned out to be 1.9 µM. In addition, the Ratio IC50 in the data set listed under Homo sapiens [5], in the data set filed under Homo sapiens [6], in the data set listed under Homo sapiens [7] and in the data set listed under Homo sapiens [8] was over 25 throughout.
Regarding `CCCNC(=O)N1C(=O)c2ccccc2S1(=O)=O`, the half-life is over 6.94 days in data set [1], over 6.94 days in data set [2] and 46.5 min in data set [3]. In data set [4], this molecule registered an IC50 of over 500 µM.
Turning to `O=C(c1ccccc1)N1Cc2ccccc2C1=O`, the results for the half-life in data set [1], in data set [2] and in data set [3] were over 6.94 days, over 6.94 days and over 10000 min, respectively.
For `O=C(NCc1ccccc1Cl)N1C(=O)c2ccccc2S1(=O)=O`, the half-life in data set [1] is over 6.94 days; in data set [2] it was over 6.94 days; in data set [3], 25.2 min.
In the case of `O=C(NCc1cccc2ccccc12)N1C(=O)c2ccccc2S1(=O)=O`, the half-life in data set [1] is over 6.94 days; in data set [2], over 6.94 days; in data set [3], 23.7 min.
As for `O=C(NCc1cccc(Br)c1)N1C(=O)c2ccccc2S1(=O)=O`, the half-life in data set [1] was over 6.94 days; in data set [2], over 6.94 days; in data set [3] it was 29.5 min.
As for `O=C(Cc1ccccc1)N1C(=O)c2ccccc2S1(=O)=O`, the half-life is over 6.94 days in data set [1] and 0.142 days in data set [2].
As for `Cc1ccccc1CNC(=O)N1C(=O)c2ccccc2S1(=O)=O`, the half-life is over 6.94 days in data set [1], over 6.94 days in data set [2] and 47.5 min in data set [3]. Further, in data set [4], half-maximal inhibition (IC50) was put at 3.6 µM. Besides, the Ratio IC50 is over 25 in the data set listed under Homo sapiens [5], over 25 in the data set listed under Homo sapiens [6], over 25 in the data set filed under Homo sapiens [7] and 3.6 in the data set listed under Homo sapiens [8].
In the case of `O=C(c1ccccc1)N1Cc2ccccc2S1(=O)=O`, the half-life in data set [1] is over 6.94 days; in data set [2] it was over 6.94 days; in data set [3] it was over 10000 min.
For the molecule `O=C(NCC1CCCCC1)N1C(=O)c2ccccc2S1(=O)=O`, the half-life in data set [1] was over 6.94 days; in data set [2] it was over 6.94 days; in data set [3], 57.8 min. In data set [4], the IC50 stood at 16.4 µM.
Consider `O=C(OCc1ccccc1)N1C(=O)c2ccccc2S1(=O)=O`, for which the results for the half-life in data set [1], in data set [2] and in data set [3] were over 6.94 days, over 6.94 days and under 1 min, respectively.
For the molecule `O=C(NCc1cccs1)N1C(=O)c2ccccc2S1(=O)=O`, the half-life was over 6.94 days in data set [1], over 6.94 days in data set [2] and 21.9 min in data set [3].
Consider `O=C(NCc1ccccc1Br)N1C(=O)c2ccccc2S1(=O)=O`, for which the half-life in data set [1] is over 6.94 days; in data set [2] it was over 6.94 days; in data set [3], 15.2 min.
On to `O=C(Oc1ccccc1)N1C(=O)c2ccccc2S1(=O)=O`, for which the half-life in data set [1] was over 6.94 days; in data set [2] it was 0.127 days.
For `O=C(NCCc1ccccc1)N1C(=O)c2ccccc2S1(=O)=O`, the half-life in data set [1] was over 6.94 days; in data set [2] it was over 6.94 days; in data set [3] it was 33.6 min.
Regarding `O=C(NCc1ccccc1C(F)(F)F)N1C(=O)c2ccccc2S1(=O)=O`, the half-life in data set [1] is over 6.94 days; in data set [2], over 6.94 days; in data set [3] it was 11.2 min.
With `O=C(NCc1ccc(C(F)(F)F)cc1)N1C(=O)c2ccccc2S1(=O)=O`, the figures for the half-life in data set [1], in data set [2] and in data set [3] were over 6.94 days, over 6.94 days and 12.7 min, respectively.
`COc1ccc(CNC(=O)N2C(=O)c3ccccc3S2(=O)=O)cc1` displayed a half-life in data set [3] of 11.2 min.
For `O=C(NCc1ccccc1F)N1C(=O)c2ccccc2S1(=O)=O`, the half-life in data set [1] is over 6.94 days; in data set [2] it was over 6.94 days; in data set [3], 35.9 min. This molecule came in with an IC50 in data set [4] of 4.2 µM. Further, the Ratio IC50 in the data set filed under Homo sapiens [5] was over 25; in the data set filed under Homo sapiens [6] it was over 25; in the data set listed under Homo sapiens [7] it was over 25; in the data set listed under Homo sapiens [8] it was 16.3.
For the molecule `CC(NC(=O)N1C(=O)c2ccccc2S1(=O)=O)c1ccccc1` (stereo not drawn), the values for the half-life in data set [1], in data set [2] and in data set [3] were over 6.94 days, over 6.94 days and 39.8 min, respectively. Also, half-maximal inhibition in data set [4] (IC50) was put at 8.7 µM. Further, the Ratio IC50 in the data set filed under Homo sapiens [5] was over 25; in the data set listed under Homo sapiens [6], over 25; in the data set filed under Homo sapiens [7] it was over 25; in the data set listed under Homo sapiens [8], 1.3.
For the molecule `O=C(NCc1ccc(Br)cc1)N1C(=O)c2ccccc2S1(=O)=O`, in data set [3], the half-life was determined as 11.2 min.
Consider `O=C(CCc1ccccc1)N1C(=O)c2ccccc2S1(=O)=O`, for which the half-life was over 6.94 days in data set [1] and 0.241 days in data set [2].
On the same counts, the results for `O=C(c1ccccc1)N1C(=O)c2ccccc2S1(=O)=O` are over 6.94 days and over 0.0365 days.
